Shown is part of a subset that was picked to be rich in hits.
UPR CHOP act: activators of apoptotic CHOP UPR arm, primary screen, cell-based, CHO-CHOP luciferase reporter, luminescence, uHTS; UPR activation; percent of tunicamycin response over DMSO baseline; activation, % at 10 µM; hit rate 0.34% among 330,000; AID 449763, 2010;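 active means at 10 µM dose, activation of 40% or more, normalized to positive control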;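 further: 100% = tunicamycin at 10 µg/mL and 0% = DMSO alone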
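assay system = CHO CHOP reporter cells | amount = 500 CHO-CHOP cells per well | buffer or medium = F12 with 10% FBS | incubation = 16-18 h cell attachment, then 6 h compound exposure, 37 °C | detection = luminescence read with Steady-Glo | read-out = percent activation relative to tunicamycin control | controls = tunicamycin high control, DMSO low control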
CHOP inh: inhibitors of CHOP promoter induction, primary screen, cell-based, unfolded protein response, luciferase reporter. CHO-K1 CHOP-promoter luciferase, tunicamycin-induced, 15-18 h. inhibition, % at 10 µM. hit rate 3.8% among 220,000. AID 2732, 2010;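 active means compounds that reduced the stress-induced luciferase reporter signal by more than about 70% of percent inhibition, limit read from the data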;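 further: 0% = tunicamycin plus vehicle and 100% = wells without tunicamycin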
UCH37 DUB inh: inhibitors of human UCH37 deubiquitinase, primary screen, biochemical, Ub-AMC cleavage, fluorescence. purified proteasome/UCH37. inhibition, % (test concentration not listed). hit rate 0.33% among 330,000. AID 588478, 2011;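 active means mean inhibition over replicate wells above about 20%, limit read from the data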;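 further: 0% = compound-free wells with enzyme and 100% = wells lacking proteasome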
Target sequence (Q9Y5K5 whole entry, looked up): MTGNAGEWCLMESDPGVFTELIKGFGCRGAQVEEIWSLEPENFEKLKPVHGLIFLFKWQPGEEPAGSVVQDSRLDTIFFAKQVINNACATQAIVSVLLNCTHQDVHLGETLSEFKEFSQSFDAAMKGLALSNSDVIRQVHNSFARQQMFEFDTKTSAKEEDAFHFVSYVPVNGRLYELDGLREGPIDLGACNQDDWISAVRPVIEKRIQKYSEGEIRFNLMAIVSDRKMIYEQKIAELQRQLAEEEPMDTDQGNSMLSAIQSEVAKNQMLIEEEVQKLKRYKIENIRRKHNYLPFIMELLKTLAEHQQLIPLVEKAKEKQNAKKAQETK
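Material: human UCH37 enzyme supplied as purified proteasome complex / Amount: 0.15 nM proteasome as dispensed / Buffer or medium: pH 7.4 Tris-HCl (50 mM) with ovalbumin, ATP-MgCl2, DTT / Times: preincubation 30 min, reaction 25 min, room temperature / Technique: AMC fluorescence from Ub-AMC cleavage, excitation 355 nm, emission 460 nm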
XBP1 UPR activ: activators of adaptive XBP1 UPR arm, primary screen, cell-based, CHO-XBP1 luciferase reporter, luminescence, uHTS; AID 463104, 2010; hit rate 0.33% among 330,000; activation, % at 20 µM; IRE1-XBP1 UPR activation; percent of tunicamycin response, DMSO as zero;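 active means versus positive control, 20 µM dose yields 30% or more activation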;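 further: 100% = tunicamycin at 10 µg/mL and 0% = DMSO only wells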
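Test system: CHO-XBP1 luciferase reporter cells | Buffer or medium: Serum-containing F12 medium, 10% FBS | Schedule: 6 h compound exposure at 37 °C, 5% CO2 | Detection: Steady-Glo luciferase glow luminescence, 10 min after reagent addition | Read-out basis: Activation, % of tunicamycin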
Fh CTSL1 inh: Fasciola hepatica cathepsin L1 inhibitors, primary screen, counter-screen for PFM18AAP inhibitor project, biochemical, QFRET, fluorogenic peptide substrate; recombinant F. hepatica cathepsin L1, Z-Leu-Arg-MCA fluorescence; inhibition, % at 5.96 µM; hit rate 0.49% among 300,000; AID 1906, 2009;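 active means inhibition above the mean of all tested compounds plus 3 SD, set per screening campaign, cut at about 17% in these data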;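 further: 0% = plate median of test compound wells and 100% = 1 µM Z-Phe-Ala-diazomethylketone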
Starred values were filed as active, the others as inactive; i = inactive; . = no result shown.

SMILES | UPR CHOP act | CHOP inh | UCH37 DUB inh | XBP1 UPR activ | Fh CTSL1 inh
COc1cc(C)ccc1OCC(=O)OCC(=O)c1[nH]c(C)c(C(C)=O)c1C | -0.7 | . | 5.1 | -3.5 | .
COC(=O)c1ccc(NC(=O)Nc2ccc(F)c(Cl)c2)cc1 | 3.9 | 86.0* | 3.5 | 0.4 | -4.9
Cc1ccc(NC(=O)c2cc(N(C)C)ccc2[P+](=O)O)cc1 | 2.5 | 90.8* | -3.6 | 1.4 | -2.1
CCOP(=O)(c1ccccc1)c1nc(-c2ccccc2C)oc1N1CCCCC1 (stereo not drawn) | -1.1 | 91.3* | -16.3 | -1.5 | 1.8
COc1cccc(-c2cc(C(F)(F)F)nc(N3CCOCC3)n2)c1 | 0.8 | 73.6* | -16.7 | -1.5 | -2.5
COc1c(C=NNc2ccc(C(=O)O)cc2)c(CCN(C)C(C)=O)cc2c1OCO2 | . | . | 4.3 | . | .
COc1cc(S(=O)(=O)Nc2ccc(C)cc2)ccc1N=Cc1c(C)[nH]n(-c2ccc(C)cc2)c1=O | -0.6 | 57.1 | 7.3 | 0.0 | -2.4
Cc1ccc(S(=O)(=O)Cc2ccc(C(=O)N3CCN(c4cc(C)ccc4C)CC3)o2)cc1 | . | 95.4* | 7.9 | . | -0.3
CC(C)NC(=O)COc1ccc(C=NNS(=O)(=O)c2ccccc2)cc1 | . | . | -1.2 | . | .
CCC(C)c1ccccc1NC(=O)Cc1coc2cc3c(cc12)CCC3 (stereo not drawn) | -0.1 | 64.2 | 1.7 | 0.1 | 2.1
COC(=O)c1ccc(NC(=O)CON=C2CCCc3nonc32)cc1 | . | . | -3.0 | . | .
CCC(C)C(NC(=O)OC(C)(C)C)C(=O)NCc1ccco1 (stereo not drawn) | 0.1 | 1.8 | 3.2 | -3.1 | 20.0*
CN(C)/C=C1/Sc2ccccc2C1=O | 2.2 | -2.4 | 1.6 | -1.4 | 4.9
O=C(NCCSCc1ccco1)Nc1cc(Cl)cc(Cl)c1 | 2.9 | 70.3* | 3.7 | -1.3 | 0.9
CCN(CC)Cc1c(C(=O)NN=Cc2ccc(C)o2)nnn1-c1nonc1N | . | . | 10.4 | . | .
S=C(Nc1ccc2nsnc2c1)N1CCCCCC1 | 3.5 | 13.4 | 11.0 | 1.2 | 107.5*
COc1ccc(N=Cc2nc(-c3ccccc3)oc2OC(=O)c2ccccc2)cc1 | 25.1 | 30.1 | 2.0 | 25.6 | 22.0*
COC(=O)NN=Cc1cccc([N+](=O)[O-])c1 | . | . | 5.4 | . | .
CCc1cc(C(=O)OC)c(NC(=O)CN2CCN(C(=O)c3ccco3)CC2)s1 | -0.2 | . | 1.0 | -2.1 | -6.9
Cc1ccc(C(=O)C(OC(=O)CNC(=O)c2ccc(Cl)cc2)c2ccccc2)cc1 (stereo not drawn) | 0.2 | 25.0 | -1.0 | -4.9 | 19.6*
O=C(NN=Cc1ccc(OC2CSC2)cc1)c1ccccc1 | . | . | 2.2 | . | .
CCOC(=O)c1c(-c2ccc(C)cc2)csc1NC(=O)C1CCCO1 (stereo not drawn) | 3.1 | 58.1 | -13.0 | -0.5 | 4.8
C(=C\c1ccc2ccccc2n1)/c1ccccc1 | -5.0 | 70.8* | -4.4 | -7.9 | -1.3
CSc1nc(-c2ccco2)nn1C(=O)c1ccccc1 | -1.6 | 17.9 | -3.7 | 4.3 | 0.6
C=CCSC(=S)NC1CCS(=O)(=O)C1 (stereo not drawn) | 6.9 | 70.4* | 0.9 | -5.6 | -2.1
SMILES | UPR CHOP act | CHOP inh | UCH37 DUB inh | XBP1 UPR activ | Fh CTSL1 inh
O=C(Nc1ccc(-c2nc3ccccc3[nH]2)cc1)c1c(F)c(F)c(F)c(F)c1F | -0.9 | -18.8 | -24.5 | 0.3 | -0.1
CCOC(=O)c1ccc(NC(=O)c2nc[nH]c2C(=O)N2CCc3ccccc3C2)cc1 | 1.1 | 72.2* | . | 3.0 | -1.1
O=[N+]([O-])c1ccc(/C=N\NS(=O)(=O)c2ccc(F)cc2)o1 | 2.5 | . | . | -5.7 | 20.1*
Oc1cccc(C(O)CNCc2ccc(OCc3ccc(Cl)cc3Cl)cc2)c1 (stereo not drawn) | -0.9 | 103.8* | 0.5 | 2.1 | -2.9
CN(C)c1ccc(C2CNC(c3ccc(Cl)c([N+](=O)[O-])c3)c3[nH]c4ccccc4c32)cc1 (stereo not drawn) | -0.7 | 56.6 | -12.9 | -0.7 | -5.9
CC(C)N(Cc1nc(-c2ccc(Cl)cc2)no1)C(=O)CCC1CCCC1 | 0.7 | 83.8* | 3.3 | -4.4 | 1.3
COc1c(F)c(F)c(C(=O)Nc2ccc(N3CCN(Cc4ccccc4)CC3)cc2)c(F)c1F | 3.9 | 87.5* | 1.7 | 0.3 | 0.6
O=C1Nc2ccccc2OC1CC(=O)N1CCN(c2cccc(C(F)(F)F)c2)CC1 (stereo not drawn) | -1.8 | 85.5* | 4.0 | 0.0 | -0.6
O=C(Nc1cccc(C(=O)Nc2cccc(Br)c2)c1)c1ccccc1 | 2.2 | . | 0.8 | 0.2 | -1.6
O=C1c2cccc3cccc(c23)C(=O)N1/N=C/c1ccc(O)cc1O | 0.4 | 70.2* | . | 2.1 | 5.6
Cc1ccc(OCc2nc(-c3ccccn3)no2)c(Br)c1 | -2.7 | 67.8 | 6.2 | -2.4 | 1.3
O=S(=O)(Nc1ccc(S(=O)(=O)Nc2ccccc2)cc1)c1ccccc1 | -0.9 | -7.5 | 0.6 | 1.3 | -2.8
O=C(Cn1c2ccc(F)cc2c2nc3n(c(=O)c21)CCS3)Nc1ccccc1F | -1.1 | 10.7 | -55.0 | 2.7 | 1.6
C/C(C=NNC(=O)c1c(Br)cnn1C)=C\c1ccccc1 | . | . | 5.6 | . | .
COc1cc(/C=N\Nc2nc3ccccc3[nH]2)cc(OC)c1OC | -0.3 | 6.3 | . | -0.6 | 1.3
Cn1cccc1C=NNC(=O)Cc1cccs1 | . | . | 3.6 | . | .
COc1ccc(-c2nnc(N3CCCCC3)c3ccccc23)cc1 | -1.4 | 27.9 | 0.3 | -1.5 | 5.7
COc1ccc(/C=C/C(=O)NCC(=O)NN=C(C)c2ccco2)cc1 | . | . | 3.7 | . | .
Cc1ccc(/C=C/C(=O)N2CCC(Cc3ccccc3)CC2)cc1 | 2.7 | 86.8* | 2.2 | -0.5 | -1.2
CC(C)CC(NC(=O)C(NC(=O)OC(C)(C)C)C(C)C)C(=O)N1CCCC1C(N)=O (stereo not drawn) | 0.9 | 1.9 | -1.6 | 0.1 | 18.4*
CCOC(=O)c1c(-c2ccc(F)cc2)csc1NC(=O)C1CCCO1 (stereo not drawn) | -2.2 | 75.0* | 4.9 | -2.8 | 2.0
Cc1cccc(NC(=O)C2C(c3ccccc3)C2(Cl)Cl)c1 (stereo not drawn) | 0.4 | 73.6* | 1.5 | 2.5 | -4.7
CCC(C)[C@H](N)c1nnc(SCC(=O)Nc2ccc(C)cc2C)o1 (stereo partly drawn) | -0.2 | . | -1.3 | -7.9 | 31.7*

Screening data deposited in PubChem BioAssay by several laboratories.
